{"source": "ChEMBL document CHEMBL1123363", "about": "“(5-Amino-1,3-dimethyl-1H-pyrazol-4-yl)(2-fluorophenyl)methanones . A series of novel potential antipsychotic agents” (J Med Chem, 1986)", "key": {"[1]": {"assay": "Inhibition of sidman avoidance in rats after peroral administration"}, "Dopamine receptor": {"target": "Dopamine receptor", "assay": "Binding affinity against dopamine receptor in rat striatal membrane using [3H]haloperidol", "format": "cell membranes, Striatum", "in_short": "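Nonspecific binding defined with (+)-butaclamol at 0.1 μM final. IC50 fitted by nonlinear curve fit from four or five concentrations in triplicate.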"}, "[2]": {"target": "T1, Serotonin 1 (5-HT1) receptor (Rattus norvegicus, UniProt P28564+P30940+P19327+P28565)", "assay": "Binding affinity against serotonin-1 receptor in rat brain using [3H]5-HT", "format": "tissue-based", "in_short": "(§1)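 Serotonin-1 binding in rat cortex membranes (male Long-Evans, 150–250 g) with [3H]-5-HT at 2.0 nM final. (+)-Butaclamol at 1 μM final was the reference. IC50 from four or five concentrations by nonlinear curve fit.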"}, "Canis familiaris [3]": {"test_system": "Canis familiaris", "assay": "Emesis test in dogs was determined when dose administered per orally", "format": "functional", "details": "Canis lupus familiaris, po; read-out: MED", "in_short": "(§2)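 Fasted dogs (7–12 kg), normally three per dose, were dosed orally and observed hourly for up to 6 h for emesis and other autonomic or behavioural signs. The minimal effective dose was the lowest dose producing emesis in any animal.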"}, "Rattus norvegicus [4]": {"test_system": "Rattus norvegicus", "assay": "Compound was tested for its effect on Dopamine turnover in rat at dose of 64 mg/kg ip", "format": "functional", "details": "route intraperitoneal", "in_short": "(§3)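 Rats were given compound or vehicle ip 30 min before α-methyl-p-tyrosine (250 mg/kg ip) and killed 4 h later. Brain NE and DA were measured spectrofluorometrically, with at least five determinations per value, and expressed as % of vehicle-treated levels ± SEM.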"}, "Rattus norvegicus [5]": {"test_system": "Rattus norvegicus", "assay": "Compound was tested for its effect on norepinephrine turnover in rat at dose of 64 mg/kg ip", "format": "functional", "details": "route intraperitoneal", "in_short": "as §3"}, "Canis familiaris [6]": {"test_system": "Canis familiaris", "assay": "Emesis test in dogs was determined when administered perorally", "format": "functional", "details": "Canis lupus familiaris, po; read-out: MED", "in_short": "as §2"}, "[7]": {"target": "T2, Adrenergic receptor alpha-2 (Rattus norvegicus, UniProt P22086+P19328+P22909)", "T2 sequence (P22086 whole entry)": "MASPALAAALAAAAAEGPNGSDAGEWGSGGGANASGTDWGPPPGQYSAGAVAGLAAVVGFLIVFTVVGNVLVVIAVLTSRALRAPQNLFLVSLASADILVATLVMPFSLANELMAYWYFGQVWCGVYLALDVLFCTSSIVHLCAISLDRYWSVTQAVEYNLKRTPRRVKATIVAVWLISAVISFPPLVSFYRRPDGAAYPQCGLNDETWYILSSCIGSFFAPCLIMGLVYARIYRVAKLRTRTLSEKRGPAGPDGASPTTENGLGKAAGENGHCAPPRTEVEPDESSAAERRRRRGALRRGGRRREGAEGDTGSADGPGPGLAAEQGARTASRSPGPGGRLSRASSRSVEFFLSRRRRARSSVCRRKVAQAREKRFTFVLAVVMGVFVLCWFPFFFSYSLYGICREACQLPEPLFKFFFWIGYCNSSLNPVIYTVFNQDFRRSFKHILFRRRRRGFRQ", "T2 sequence (P19328 whole entry)": "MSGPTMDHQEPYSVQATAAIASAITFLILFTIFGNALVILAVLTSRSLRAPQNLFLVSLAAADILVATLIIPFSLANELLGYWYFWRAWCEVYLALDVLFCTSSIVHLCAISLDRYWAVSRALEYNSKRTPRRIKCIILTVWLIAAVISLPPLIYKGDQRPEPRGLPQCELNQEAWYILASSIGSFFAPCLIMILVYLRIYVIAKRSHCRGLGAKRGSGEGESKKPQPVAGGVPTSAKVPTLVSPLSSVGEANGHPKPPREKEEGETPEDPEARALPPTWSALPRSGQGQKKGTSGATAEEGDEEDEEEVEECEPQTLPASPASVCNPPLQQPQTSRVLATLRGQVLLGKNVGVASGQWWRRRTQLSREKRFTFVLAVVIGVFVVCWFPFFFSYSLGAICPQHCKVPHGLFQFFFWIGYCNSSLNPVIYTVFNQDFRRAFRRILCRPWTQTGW", "T2 sequence (P22909 whole entry)": "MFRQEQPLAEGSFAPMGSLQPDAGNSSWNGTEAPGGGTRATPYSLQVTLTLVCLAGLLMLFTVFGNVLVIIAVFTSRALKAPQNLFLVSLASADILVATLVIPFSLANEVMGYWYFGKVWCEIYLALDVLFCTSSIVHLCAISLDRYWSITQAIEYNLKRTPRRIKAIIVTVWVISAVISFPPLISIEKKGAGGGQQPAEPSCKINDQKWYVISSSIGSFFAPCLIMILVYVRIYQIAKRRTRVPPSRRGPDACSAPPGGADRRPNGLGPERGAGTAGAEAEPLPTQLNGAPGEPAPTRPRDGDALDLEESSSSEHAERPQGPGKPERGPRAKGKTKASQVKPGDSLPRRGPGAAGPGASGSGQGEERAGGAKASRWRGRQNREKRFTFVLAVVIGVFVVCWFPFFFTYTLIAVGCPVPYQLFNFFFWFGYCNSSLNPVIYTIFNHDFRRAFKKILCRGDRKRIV", "assay": "Binding affinity against the alpha-2 adrenergic receptor using [3H]- clonidine", "format": "protein assay", "in_short": "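α2 sites in rat cerebral cortex membranes (male Long-Evans, 150–250 g) labelled with [3H]clonidine at 0.4 nM final. (-)-Norepinephrine at 10 μM final was the reference. IC50 from four or five concentrations by nonlinear fit.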"}, "Rattus norvegicus [8]": {"test_system": "Rattus norvegicus", "assay": "Compound was tested for serum prolactin assay method in rats at 1 mg/kg dose after peroral administration", "format": "functional", "details": "route oral", "in_short": "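Seven-week-old male Sprague–Dawley rats, five per group, were dosed orally and killed by decapitation 1 h later. Serum prolactin from trunk blood was measured by radioimmunoassay with [125I]-PRL and expressed as % of control (mean ± SEM).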"}, "Rattus norvegicus [9]": {"test_system": "Rattus norvegicus", "assay": "Compound was tested for its antagonized affect on the accumulation of the brain dopamine induced by butyrolactone (GBL) at 25 mg/kg after intraperitoneal administration", "format": "functional", "set-up": "scale not given: the % may be the effect or the level left", "in_short": "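Rats received test compound ip 30 min before γ-butyrolactone (750 mg/kg ip) and were killed 1 h after GBL. Dopamine in brain minus brain stem and cerebellum (four to six rats) was measured spectrofluorometrically and expressed as % of the GBL-treated group.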"}, "[10]": {"target": "Serotonin 2 (5-HT2) receptor (Rattus norvegicus, UniProt P30994+P08909+P14842)", "assay": "Binding affinity towards 5-hydroxytryptamine 2 receptor using [3H]- spiroperidol", "format": "protein assay", "in_short": "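Serotonin-2 sites in rat cerebral cortex membranes (male Long-Evans, 150–250 g) with [3H]spiroperidol at 0.2 nM final. (+)-Butaclamol at 1.0 μM final was the reference. IC50 from four or five concentrations by nonlinear curve fitting.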"}, "[11]": {"target": "Beta-1 adrenergic receptor (Rattus norvegicus, UniProt P18090)", "sequence (P18090 whole entry)": "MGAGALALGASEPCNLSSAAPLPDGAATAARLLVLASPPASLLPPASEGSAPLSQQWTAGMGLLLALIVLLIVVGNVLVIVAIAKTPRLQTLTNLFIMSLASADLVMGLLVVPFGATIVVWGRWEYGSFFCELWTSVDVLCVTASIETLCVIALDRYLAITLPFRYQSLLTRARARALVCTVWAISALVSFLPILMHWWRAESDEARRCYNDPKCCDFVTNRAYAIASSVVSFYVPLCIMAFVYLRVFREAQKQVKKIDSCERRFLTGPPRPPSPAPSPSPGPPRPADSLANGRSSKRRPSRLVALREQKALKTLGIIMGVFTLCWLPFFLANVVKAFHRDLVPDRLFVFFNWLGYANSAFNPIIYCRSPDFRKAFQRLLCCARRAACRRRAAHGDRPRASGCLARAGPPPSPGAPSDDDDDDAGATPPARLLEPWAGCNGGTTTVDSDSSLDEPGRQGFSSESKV", "assay": "Binding affinity against the beta-1 adrenergic receptor using [3H]- DHA", "in_short": "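β1 sites in rat cerebral cortex membranes (male Long-Evans, 150–250 g) with [3H]dihydroalprenolol at 0.5 nM final. (-)-Alprenolol at 1 μM final defined the reference. IC50 from four or five concentrations by nonlinear curve fit.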"}, "[12]": {"target": "T1, Serotonin 1 (5-HT1) receptor", "assay": "Binding affinity against the serotonin-1 receptor using [3H]- 5-HT", "format": "protein assay", "in_short": "as §1"}, "[13]": {"target": "Muscarinic acetylcholine receptor", "assay": "Binding affinity against muscarinic receptor in rat brain using [3H]- QNB", "format": "tissue-based", "in_short": "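Muscarinic sites in rat brain stem membranes (male Long-Evans, 150–250 g), labelled with [3H]quinuclidinyl benzilate at 0.03 nM final. Oxotremorine at 100 μM final served as the reference displacer. IC50 from four or five concentrations by nonlinear curve fitting.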"}}, "data": [{"smiles": "Cc1nn(C)c(NC(=O)CNCCCN2CCCCC2C)c1C(=O)c1ccccc1F", "note": "(centres undefined)", "values": [{"measurement": "ED50", "setting": "[1]", "value": 21.3, "unit": "mg/kg"}, {"measurement": "IC50", "setting": "Dopamine receptor", "value": "> 10", "unit": "µM"}, {"measurement": "IC50", "setting": "[2]", "value": "> 10", "unit": "µM"}, {"measurement": "minimal effective dose", "setting": "Canis familiaris [3]", "value": 56, "unit": "mg/kg"}, {"measurement": "Control", "setting": "Rattus norvegicus [4]", "value": 96.6, "unit": "%"}, {"measurement": "Control", "setting": "Rattus norvegicus [5]", "value": 102.8, "unit": "%"}]}, {"smiles": "CCN(CC)CC(=O)Nc1c(C(=O)c2ccccc2F)c(C)nn1C", "values": [{"measurement": "minimal effective dose", "setting": "Canis familiaris [6]", "value": 56, "unit": "mg/kg"}, {"measurement": "IC50", "setting": "[7]", "value": "> 10", "unit": "µM"}, {"measurement": "Control", "setting": "Rattus norvegicus [8]", "value": 87.4, "unit": "%"}, {"measurement": "Control", "setting": "Rattus norvegicus [9]", "value": 85.5, "unit": "%"}, {"measurement": "IC50", "setting": "[10]", "value": "> 10", "unit": "µM"}, {"measurement": "IC50", "setting": "[11]", "value": "> 10", "unit": "µM"}, {"measurement": "IC50", "setting": "[12]", "value": "> 10", "unit": "µM"}]}, {"smiles": "Cc1nn(C)c(N)c1C(=O)c1ccccc1F", "values": [{"measurement": "IC50", "setting": "[13]", "value": "> 10", "unit": "µM"}]}]}
